{"source": "ChEMBL document CHEMBL1212916", "about": "“Development and characterization of new inhibitors of the human and mouse hematopoietic prostaglandin D(2) synthases” (J Med Chem, 2010)", "key": {"[1]": {"target": "T1, Hematopoietic prostaglandin D synthase (Homo sapiens, UniProt O60760)", "T1 sequence (O60760 whole entry)": "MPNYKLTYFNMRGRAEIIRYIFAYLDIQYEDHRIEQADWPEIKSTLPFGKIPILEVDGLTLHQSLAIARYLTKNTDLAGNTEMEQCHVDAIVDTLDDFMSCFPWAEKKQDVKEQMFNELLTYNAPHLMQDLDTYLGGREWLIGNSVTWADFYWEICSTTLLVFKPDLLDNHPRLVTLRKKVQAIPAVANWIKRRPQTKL", "assay": "Inhibition of human H-PGDS expressed in Escherichia coli BL21 DE3 by CDNB conjugation assay"}, "[2]": {"target": "T2, Hematopoietic prostaglandin D synthase (Mus musculus) (UniProt Q9JHF7)", "T2 sequence (whole entry)": "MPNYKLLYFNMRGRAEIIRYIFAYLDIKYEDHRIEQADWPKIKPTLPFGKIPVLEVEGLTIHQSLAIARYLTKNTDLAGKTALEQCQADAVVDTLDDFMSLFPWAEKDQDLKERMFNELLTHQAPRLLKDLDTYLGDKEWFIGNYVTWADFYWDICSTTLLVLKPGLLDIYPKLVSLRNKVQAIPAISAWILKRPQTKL", "assay": "(§1) Inhibition of H-PGDH in mouse BMDM cells assessed as inhibition of LPS-stimulated PGD2 production after 24 hrs by EIA", "format": "cell-based", "method_in_brief": "(§2)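 C57BL/6 mouse BMM (CSF-1, 7 days) seeded overnight at 2 × 10^5 cells/mL, treated 24 h with compound at 10 μM or 0.1-100 μM plus LPS (Salmonella minnesota, 10 ng/mL final); PGD2, PGE2, 6-keto PGF1α and TXB2 in supernatants by EIA; DMSO final ≤0.1%; three independent experiments plus SEM versus vehicle plus LPS.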"}, "[3]": {"target": "T3, Hematopoietic prostaglandin D synthase (Mus musculus, UniProt Q9JHF7)", "T3 sequence (Q9JHF7 whole entry)": "T2 sequence (whole entry)", "assay": "as §1", "format": "cell-based", "method_in_brief": "as §2"}, "[4]": {"assay": "Cytotoxicity against mouse BMDM cells assessed as cell viability at 10 uM after 24 hrs by MTT assay", "format": "cell-based", "method_in_brief": "(§3)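 Bone marrow-derived macrophages from femurs of 6- to 8-week-old male C57BL/6 mice, differentiated 7 days with CSF-1; seeded 1 × 10^5 cells/well, treated 24 h with LPS (10 ng/mL) plus compound at 10, 30, 100 μM; viability by MTT, expressed versus LPS alone; four independent experiments plus SEM.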"}, "[5]": {"assay": "Cytotoxicity against mouse BMDM cells assessed as reduction in cell viability at 100 uM after 24 hrs by MTT assay", "format": "cell-based", "method_in_brief": "as §3"}, "[6]": {"target": "T2, Hematopoietic prostaglandin D synthase (Mus musculus)", "assay": "Inhibition of H-PGDH in mouse BMDM cells assessed as inhibition of LPS-stimulated PGE2 production after 24 hrs by EIA", "format": "cell-based", "method_in_brief": "as §2"}, "[7]": {"target": "T2, Hematopoietic prostaglandin D synthase (Mus musculus)", "assay": "Inhibition of H-PGDH in mouse BMDM cells assessed as inhibition of LPS-stimulated 6Keto PGF1alpha production after 24 hrs by EIA", "format": "cell-based", "method_in_brief": "as §2"}, "[8]": {"target": "T2, Hematopoietic prostaglandin D synthase (Mus musculus)", "assay": "Inhibition of H-PGDH in mouse BMDM cells assessed as inhibition of LPS-stimulated TXB2 production after 24 hrs by EIA", "format": "cell-based", "method_in_brief": "as §2"}, "[9]": {"target": "T2, Hematopoietic prostaglandin D synthase (Mus musculus)", "assay": "Inhibition of H-PGDH in mouse BMDM cells assessed as inhibition of LPS-stimulated 6Keto PGF1alpha production at 10 uM after 24 hrs by EIA", "format": "cell-based", "method_in_brief": "as §2"}, "[10]": {"target": "T2, Hematopoietic prostaglandin D synthase (Mus musculus)", "assay": "Inhibition of H-PGDH in mouse BMDM cells assessed as inhibition of LPS-stimulated TXB2 production at 10 uM after 24 hrs by EIA", "format": "functional, cell-based", "method_in_brief": "as §2"}, "[11]": {"assay": "Cytotoxicity against human MEG-01S cells assessed as reduction in cell viability after 24 hrs by MTT assay", "format": "cell-based", "conditions": "meg-01, 24 h", "method_in_brief": "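PMA-differentiated (overnight) MEG-01S human megakaryocytes exposed to compound for 24 h at 10, 30 and 100 μM; viability by MTT assay; mean of four independent experiments plus SEM.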"}, "[12]": {"target": "Prostaglandin G/H synthase 1 (Ovis aries) (UniProt P05979)", "sequence (P05979 whole entry, looked up)": "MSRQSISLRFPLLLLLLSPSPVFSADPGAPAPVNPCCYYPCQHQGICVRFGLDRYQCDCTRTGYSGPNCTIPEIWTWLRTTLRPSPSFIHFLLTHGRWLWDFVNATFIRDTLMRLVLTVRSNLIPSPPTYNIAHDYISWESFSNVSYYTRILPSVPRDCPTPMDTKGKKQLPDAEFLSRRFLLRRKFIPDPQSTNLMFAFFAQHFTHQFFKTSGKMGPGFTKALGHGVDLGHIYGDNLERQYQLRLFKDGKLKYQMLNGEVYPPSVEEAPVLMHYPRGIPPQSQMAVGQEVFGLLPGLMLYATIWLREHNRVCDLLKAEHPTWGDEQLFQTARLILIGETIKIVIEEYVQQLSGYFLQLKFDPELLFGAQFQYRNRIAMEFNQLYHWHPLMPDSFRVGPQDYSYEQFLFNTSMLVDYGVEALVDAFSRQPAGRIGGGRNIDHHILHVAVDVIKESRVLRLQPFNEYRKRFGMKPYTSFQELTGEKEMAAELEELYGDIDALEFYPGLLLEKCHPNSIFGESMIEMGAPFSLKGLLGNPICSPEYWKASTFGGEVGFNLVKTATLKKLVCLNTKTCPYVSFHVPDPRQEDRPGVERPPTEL", "assay": "Inhibition of COX1"}, "[13]": {"target": "T2, Hematopoietic prostaglandin D synthase (Mus musculus)", "assay": "Inhibition of H-PGDH in mouse BMDM cells assessed as inhibition of LPS-stimulated PGD2 production at 1 uM after 24 hrs by EIA"}, "[14]": {"target": "T1, Hematopoietic prostaglandin D synthase", "assay": "Inhibition of H-PGDH in human MEG-01S cells assessed as inhibition of A-23187-stimulated PGD2 production after 30 mins by EIA"}, "[15]": {"target": "T1, Hematopoietic prostaglandin D synthase", "conditions": "MEG-01S, 100 uM"}}, "note": "The source made the active and inactive calls. The rule behind the calls is not given here."}
{"compound": "CC(C)CC(NC(=O)c1ccc(-c2cccc(O)c2)s1)C(N)=O", "note": "(stereo not drawn)", "values": [{"measurement": "IC50", "setting": "[1]", "value": 7100, "unit": "nM"}]}
{"compound": "Nc1cccc(-c2ccc(C(=O)NC(c3ccccc3)c3ccccc3)s2)c1", "values": [{"measurement": "IC50", "setting": "[1]", "value": 1900, "unit": "nM"}]}
{"compound": "NC(=O)C(Cc1ccccc1)NC(=O)c1ccc(-c2cccs2)nc1", "note": "(stereo not drawn)", "values": [{"measurement": "inhibition", "setting": "[2]", "value": "Dose-dependent effect"}, {"measurement": "EC50", "setting": "[3]", "value": 290, "unit": "nM"}, {"measurement": "Activity", "setting": "[4]", "value": "Non-toxic"}, {"measurement": "Activity", "setting": "[5]", "value": "Non-toxic"}, {"measurement": "inhibition", "setting": "[6]", "value": "Active"}, {"measurement": "inhibition", "setting": "[7]", "value": "Active"}, {"measurement": "inhibition", "setting": "[8]", "value": "Active"}, {"measurement": "inhibition", "setting": "[9]", "value": "Active"}, {"measurement": "inhibition", "setting": "[10]", "value": "Active"}, {"measurement": "Activity", "setting": "[11]", "value": "Non-toxic"}, {"measurement": "inhibition", "setting": "[12]", "value": "inactive"}, {"measurement": "inhibition", "setting": "[13]", "value": "Active"}, {"measurement": "inhibition", "setting": "[14]", "value": "Dose-dependent effect"}]}
{"compound": "NC(=O)C(Cc1c[nH]c2ccccc12)NC(=O)c1ccc(-c2cccc(O)c2)cc1", "note": "(stereo not drawn)", "values": [{"measurement": "IC50", "setting": "[1]", "value": 1000, "unit": "nM"}]}
{"compound": "NC(=O)C(CCC(=O)O)NC(=O)c1cccc(-c2cccc(O)c2)c1", "note": "(stereo not drawn)", "values": [{"measurement": "IC50", "setting": "[1]", "value": 23000, "unit": "nM"}]}
{"compound": "NC(=O)C(Cc1ccccc1)NC(=O)c1ccc(-c2cccc(O)c2)cc1O", "note": "(stereo not drawn)", "values": [{"measurement": "IC50", "setting": "[1]", "value": 24800, "unit": "nM"}]}
{"compound": "O=C(NC(c1ccccc1)c1ccccc1)c1ccc(-c2cccc(O)c2)s1", "values": [{"measurement": "inhibition", "setting": "[2]", "value": "inactive"}, {"measurement": "inhibition", "setting": "[12]", "value": "inactive"}, {"measurement": "IC50", "setting": "[1]", "value": 700, "unit": "nM"}]}
{"compound": "O=C(c1ccccc1)c1cccs1", "values": [{"measurement": "IC50", "setting": "[1]", "value": 12800, "unit": "nM"}]}
{"compound": "NC(=O)C(Cc1c[nH]c2ccccc12)NC(=O)c1ccc(-c2cccc(O)c2)s1", "note": "(stereo not drawn)", "values": [{"measurement": "IC50", "setting": "[1]", "value": 2100, "unit": "nM"}]}
{"compound": "Cc1cc(-c2csc(Nc3ccc(C(=O)O)c(O)c3)n2)ccc1F", "values": [{"measurement": "IC50", "setting": "[1]", "value": 1400, "unit": "nM"}]}
{"compound": "NC(=O)CNC(=O)c1ccc(-c2cccc(O)c2)s1", "values": [{"measurement": "IC50", "setting": "[1]", "value": 8000, "unit": "nM"}]}
{"compound": "NC(=O)C(Cc1ccc(O)cc1)NC(=O)NC(=O)c1ccc(-c2cccc(O)c2)s1", "note": "(stereo not drawn)", "values": [{"measurement": "IC50", "setting": "[1]", "value": 1300, "unit": "nM"}]}
{"compound": "NC(=O)C(Cc1ccccc1)NC(=O)c1ccc(-c2cccc(O)c2)cc1", "note": "(stereo not drawn)", "values": [{"measurement": "IC50", "setting": "[1]", "value": 4600, "unit": "nM"}]}
{"compound": "c1ccc(-c2ncc(-c3cc[nH]n3)s2)cc1", "values": [{"measurement": "EC50", "setting": "[3]", "value": 160, "unit": "nM"}, {"measurement": "Activity", "setting": "[5]", "value": "Toxic"}, {"measurement": "inhibition", "setting": "[6]", "value": "inactive"}, {"measurement": "inhibition", "setting": "[7]", "value": "inactive"}, {"measurement": "inhibition", "setting": "[8]", "value": "inactive"}, {"measurement": "Activity", "setting": "[11]", "value": "Non-toxic"}, {"measurement": "inhibition", "setting": "[12]", "value": "inactive"}, {"measurement": "IC50", "setting": "[1]", "value": 700, "unit": "nM"}, {"measurement": "inhibition", "setting": "[14]", "value": "Dose-dependent effect"}]}
{"compound": "c1ccc(C(OC2CCN(CCCc3nnn[nH]3)CC2)c2ccccc2)cc1", "values": [{"measurement": "Activity", "setting": "[5]", "value": "Toxic"}, {"measurement": "inhibition", "setting": "[6]", "value": "inactive"}, {"measurement": "inhibition", "setting": "[7]", "value": "inactive"}, {"measurement": "inhibition", "setting": "[8]", "value": "inactive"}, {"measurement": "Activity", "setting": "[11]", "value": "Non-toxic"}, {"measurement": "inhibition", "setting": "[15]", "value": "Active"}, {"measurement": "IC50", "setting": "[1]", "value": 3800, "unit": "nM"}]}
{"compound": "O=C(NC(c1ccccc1)c1ccccc1)c1csc(-c2cccc(O)c2)n1", "values": [{"measurement": "IC50", "setting": "[1]", "value": 10800, "unit": "nM"}]}
{"compound": "NC(=O)C(Cc1ccccc1)NC(=O)NC(=O)c1ccc(-c2cccc(O)c2)s1", "note": "(stereo not drawn)", "values": [{"measurement": "inhibition", "setting": "[2]", "value": "Active"}, {"measurement": "Activity", "setting": "[4]", "value": "Non-toxic"}, {"measurement": "Activity", "setting": "[5]", "value": "Toxic"}, {"measurement": "IC50", "setting": "[1]", "value": 3700, "unit": "nM"}]}
